Published values pooled from the literature.
Cell line: A549
Effect on: cell growth or viability

Compound	technique	concentration	time	endpoint	result
CC1=C(C(=O)OC(C)C)C(c2cccc([N+](=O)[O-])c2)C(C(=O)OC2CN(C(c3ccccc3)c3ccccc3)C2)=C(N)N1 (centres unmarked)	CCK-8	100 µM	72 h	viability	< 50%
COc1ccc2c(c1)C(=NNc1nnc(Cc3ccccc3)c3ccccc13)C(=O)N2		30 µM		inhibition	13.5%
O=C(CN1C(=O)/C(=C/c2ccco2)SC1=S)Nc1ccccc1	MTT	10 µM		inhibition	39.5%
COc1ccc(-c2nc(NN=C3C(=O)Nc4ccc(F)cc43)c3ccccc3n2)cc1OC		30 µM		inhibition	4.9%
CC(C)c1ccc(/C=C2\SC(=S)N(CC(=O)Nc3ccccc3)C2=O)cc1	MTT	10 µM		inhibition	22.5%
C=C(c1ccc(C(=O)O)cc1)c1cc2c(cc1C)C(C)(C)CCC2(C)C	MTT		72 h	EC50	58 µM
CC(C)=CCC[C@](C)(O)[C@H]1CC[C@]2(C)[C@@H]1[C@H](O)C[C@@H]1[C@@]3(C)CC[C@H](O[C@@H]4O[C@H](CO)[C@@H](O)[C@H](O)[C@H]4O[C@@H]4O[C@H](CO)[C@@H](O)[C@H](O)[C@H]4O)C(C)(C)[C@@H]3CC[C@]12C	MTT		72 h	IC80	> 100 µM
C[C@]12CC[C@@H]3c4ccc(O)cc4CC[C@H]3[C@@H]1CC[C@@H]2O	ATP luminescence		72 h	EC90	56.1 µM
O=C(CN1C(=O)/C(=C/c2ccc(C(F)(F)F)cc2)SC1=S)Nc1ccccc1	MTT	10 µM		inhibition	27.8%
COc1cccc2c1C(=O)c1c(O)c3c(c(O)c1C2=O)C[C@@](O)(C(=O)CO)C[C@@H]3O[C@H]1C[C@H](N)[C@H](O)[C@H](C)O1	SRB		48 h	GI50	< 10 µg/mL
COc1ccc2c(c1)C(=NNc1ncnc3cc(OC)c(OC)cc13)C(=O)N2		10 µM		inhibition	-10.4%
CN1C[C@H](C(=O)N[C@]2(C)O[C@@]3(O)[C@@H]4CCCN4C(=O)[C@H](Cc4ccccc4)N3C2=O)C[C@@H]2c3cccc4[nH]cc(c34)C[C@H]21	MTT		72 h	EC50	43 µM
CCN(CC)CCNC(=O)c1c(C)[nH]c(/C=C2\C(=O)Nc3ccc(F)cc32)c1C		30 µM		inhibition	85.7%
O=C(/C=C/c1ccc2c(ccn2S(=O)(=O)c2ccccc2)c1)NO	SRB		48 h	GI50	1 µM
O=C(CN1C(=O)/C(=C/c2ccc(Cl)cc2Cl)SC1=S)Nc1ccccc1	MTT	10 µM		inhibition	4.43%
COc1ccc(CCNCC(O)COc2cccc(C)c2)cc1OC (centres unmarked)	CCK-8	100 µM	72 h	viability	< 50%
O=C(CN1C(=O)/C(=C/c2ccccn2)SC1=S)Nc1ccccc1	MTT	10 µM		inhibition	32.6%
COC(C)(C)CCC[C@](C)(O)[C@H]1CC[C@]2(C)[C@@H]1[C@H](O)C[C@@H]1[C@@]3(C)CC[C@H](O)C(C)(C)[C@@H]3CC[C@]12C	MTT		72 h	IC20	0.66 µM
O=C(CN1C(=O)/C(=C/c2ccc(F)cc2)SC1=S)Nc1ccccc1	MTT	10 µM		inhibition	27.6%
COc1cccc2c1C(=O)c1c(O)c3c(c(O)c1C2=O)C[C@@](O)(C(=O)CO)C[C@@H]3O[C@H]1C[C@H](N)[C@H](O)[C@H](C)O1	MTT		72 h	GI50	5.66 µM
